ChEMBL document CHEMBL4190313, “In vitro targeting of colon cancer cells using spiropyrazoline oxindoles” (Eur J Med Chem, 2017)
Values belong to the compound of their own block, whether it stands above or below them. The source made the active and inactive calls. No cut-off for these calls is given here.

Experiments:
[1] = test system: HCT-116; assay: Cell cycle arrest in human HCT116 p53+/+ cells assessed as accumulation at G2/M phase at IC50 after 48 hrs by propidium iodide staining-based flow cytometric analysis (reference value: 26.85%); type: functional
[2] = test system: HCT-116; assay: Cell cycle arrest in human HCT116 p53+/+ cells assessed as accumulation at G2/M phase at IC50 after 24 hrs by propidium iodide staining-based flow cytometric analysis (reference value: 29.07%); type: functional
[3] = test system: HCT-116; assay: Induction of apoptosis in human HCT116 p53+/+ cells assessed as early apoptotic cells at IC50 after 72 hrs by Annexin V-FITC/7-AAD staining-based flow cytometric analysis relative to control; type: functional
Outline: (§1)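 HCT-116 p53+/+ cells (5x10⁴/well) exposed at IC50 or 2xIC50, or DMSO, for 72 h. Medium and Accutase-detached cells pooled, resuspended in PBS/2% FBS, stained with Annexin V/7-AAD reagent 20 min at room temperature in the dark. Flow cytometry, at least 5000 events per sample; mean ± SD of three independent experiments.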

[4] = molecular target: T1, Tumour suppressor p53/oncoprotein Mdm2 (Homo sapiens) (UniProt P04637+Q00987); assay: Inhibition of MDM2/p53 interaction in human HCT116 cells assessed as downregulation of MDM2 protein expression at IC50 after 72 hrs by Western blot analysis; type: cell-based
T1 sequence (P04637 whole entry, looked up): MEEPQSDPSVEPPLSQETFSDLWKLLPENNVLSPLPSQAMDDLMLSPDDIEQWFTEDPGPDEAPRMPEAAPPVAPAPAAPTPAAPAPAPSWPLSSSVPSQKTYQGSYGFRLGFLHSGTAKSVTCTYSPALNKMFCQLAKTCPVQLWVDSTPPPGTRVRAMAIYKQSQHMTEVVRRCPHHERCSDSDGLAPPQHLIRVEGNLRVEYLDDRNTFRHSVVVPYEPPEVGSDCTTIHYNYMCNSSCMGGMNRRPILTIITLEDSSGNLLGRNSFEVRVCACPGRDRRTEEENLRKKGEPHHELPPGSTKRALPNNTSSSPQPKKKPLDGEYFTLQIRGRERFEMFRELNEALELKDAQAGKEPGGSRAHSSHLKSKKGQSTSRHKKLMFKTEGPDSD
T1 sequence (Q00987 whole entry, looked up): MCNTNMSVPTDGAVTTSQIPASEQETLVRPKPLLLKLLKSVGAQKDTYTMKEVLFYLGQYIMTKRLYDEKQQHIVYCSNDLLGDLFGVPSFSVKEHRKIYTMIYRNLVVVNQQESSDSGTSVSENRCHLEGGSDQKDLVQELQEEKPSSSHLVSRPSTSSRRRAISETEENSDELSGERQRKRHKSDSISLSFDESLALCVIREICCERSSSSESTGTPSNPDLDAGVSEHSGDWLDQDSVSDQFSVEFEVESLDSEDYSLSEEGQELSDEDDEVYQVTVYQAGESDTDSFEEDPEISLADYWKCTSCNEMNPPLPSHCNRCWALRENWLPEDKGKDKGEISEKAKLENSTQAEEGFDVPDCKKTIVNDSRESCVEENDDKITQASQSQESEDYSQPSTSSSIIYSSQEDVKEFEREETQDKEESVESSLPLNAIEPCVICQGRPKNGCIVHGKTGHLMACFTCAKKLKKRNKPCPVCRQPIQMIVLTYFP

[5] = test system: CCD-18Co; assay: Cytotoxicity against human CCD-18Co cells at IC80 after 72 hrs by MTS assay relative to control; type: cell-based
[6] = molecular target: E3 ubiquitin-protein ligase Mdm2 (Homo sapiens) (UniProt Q00987); assay: Inhibition of FAM-tagged p53-based fluorescent probe binding to human His-tagged MDM2 (1 to 118 residues) up to 400 uM after 30 mins by fluorescence polarization assay
Sequence of E3 ubiquitin-protein ligase Mdm2 (Homo sapiens) (Q00987 whole entry, looked up, the tested form may be a part): as the sequence (Q00987 whole entry, looked up) above
Outline: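 Recombinant human His-tagged MDM2 (residues 1-118), final 10 nM, preincubated with 5-FAM-labelled p53-based peptidomimetic probe, final 1 nM (Kd 1.4 ± 0.3 nM). Buffer: 100 mM potassium phosphate pH 7.5, 100 μg/ml bovine γ-globulin, 0.02% sodium azide, 0.01% Triton X-100, final 4% DMSO. Incubated 30 min at room temperature with shaking; polarization read at ex 485/em 530 nm. Inhibition calculated against protein+probe and free-probe controls.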

[7] = test system: HCT-116; assay: Cytotoxicity against human HCT116 p53+/+ cells at IC50 after 72 hrs by LDH release assay; type: functional, cell-based
Outline: (§2)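 HCT-116 p53+/+ cells treated at IC50 or 2xIC50, or DMSO, for 72 h. Supernatant mixed with LDH assay substrate 10-30 min at room temperature in the dark; absorbance 490 nm, 620 nm reference. LDH release normalized to DMSO control; mean ± SEM of three independent experiments.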

[8] = test system: HCT-116; assay: Antiproliferative activity against human HCT116 p53-/- cells after 72 hrs by MTS assay; type: functional, cell-based; conditions: HCT-116, 72 h
Outline: (§3)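 Cells allowed to adhere 24 h (1x10⁴/well), then exposed to 0.5-50 μM compound from DMSO stocks (final DMSO ≤0.8% v/v) for 72 h. Viability by MTS bio-reduction to formazan, absorbance 490 nm. IC50 from log(inhibitor) vs response (variable slope) fit, at least three independent experiments; table values mean ± SD of three experiments in duplicate.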

[9] = molecular target: T1, Tumour suppressor p53/oncoprotein Mdm2 (Homo sapiens); assay: Inhibition of MDM2/p53 interaction in human HCT116 cells assessed as upregulation of p53 protein expression at IC50 after 72 hrs by Western blot analysis; type: cell-based
[10] = test system: HCT-116; assay: Cell cycle arrest in human HCT116 p53+/+ cells assessed as accumulation at G0/G1 phase at IC50 after 48 hrs by propidium iodide staining-based flow cytometric analysis (reference value: 50.48%); type: functional
[11] = molecular target: T1, Tumour suppressor p53/oncoprotein Mdm2 (Homo sapiens); assay: Inhibition of MDM2-V2/V1-p53 (unknown origin) interaction expressed in human HCT116 p53-/- cells at 20 uM after 20 hrs by biomolecular fluorescence complementation-based flow cytometric analysis; type: cell-based
Outline: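 HCT-116 p53-/- cells cotransfected with 1 µg each of V1-p53 and MDM2-V2 Venus BiFC plasmids by lipofection. Medium replaced 4-6 h later and compound added at 5, 10 or 20 μM, or DMSO, for a further 20 h. Cells detached with accutase; Venus fluorescence by flow cytometry, normalized to DMSO (100%). Mean ± SD of three independent experiments.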

[12] = test system: HCT-116; assay: Antiproliferative activity against human HCT116 p53+/+ cells after 72 hrs by MTS assay; type: functional, cell-based; conditions: HCT-116, 72 h; outline: as §3
[13] = test system: CCD-18Co; assay: Cytotoxicity against human CCD-18Co cells at IC50 after 72 hrs by MTS assay; type: cell-based
[14] = test system: HCT-116; assay: Cell cycle arrest in human HCT116 p53+/+ cells assessed as accumulation at S phase at IC50 after 48 hrs by propidium iodide staining-based flow cytometric analysis (reference value: 22.67%); type: functional
[15] = test system: HCT-116; assay: Synergistic cytotoxicity against human HCT116 p53+/+ cells at IC50 after 72 hrs in presence of 5-FU by MTS assay; type: functional, cell-based
[16] = test system: HCT-116; assay: Cell cycle arrest in human HCT116 p53+/+ cells assessed as accumulation at S phase at IC50 after 24 hrs by propidium iodide staining-based flow cytometric analysis (reference value: 37.44%); type: functional
[17] = test system: HCT-116; assay: Cell cycle arrest in human HCT116 p53+/+ cells assessed as accumulation at G0/G1 phase at IC50 after 24 hrs by propidium iodide staining-based flow cytometric analysis (reference value: 33.49%); type: functional
[18] = test system: HCT-116; assay: Synergistic cytotoxicity against human HCT116 p53+/+ cells at IC10 to IC20 after 72 hrs in presence of 5-FU by MTS assay; type: functional, cell-based
[19] = test system: HCT-116; assay: Cytotoxicity against human HCT116 p53+/+ cells at 2 times IC50 after 72 hrs by LDH release assay relative to control; type: functional; outline: as §2
[20] = test system: HCT-116; assay: Induction of apoptosis in human HCT116 p53+/+ cells assessed as increase in early apoptotic cells at 2 times IC50 after 72 hrs by Annexin V-FITC/7-AAD staining-based flow cytometric analysis; type: functional, cell-based; outline: as §1

Compound: O=C1Nc2cc(Cl)ccc2[C@@]12ON=C(c1ccccc1)[C@@H]2c1ccccc1
IC50 [12]: 39.8 µM

Compound: O=C1Nc2ccccc2[C@]12[C@@H](c1ccccc1)C(c1ccccc1)=NN2c1ccccc1
IC50 [12]: > 20 µM

Compound: CC(C)(C)C1=NN(c2ccccc2)[C@]2(C(=O)Nc3ccccc32)[C@H]1c1ccccc1
IC50 [12]: > 20 µM

Compound: O=C1Nc2c(Cl)cccc2[C@]12[C@@H](c1ccccc1)C(c1ccccc1)=NN2c1ccccc1
IC50 [12]: 16.6 µM

Compound: CC(C)(C)C1=NN(c2ccccc2)[C@]2(C(=O)Nc3cc(Br)ccc32)[C@H]1c1ccccc1
IC50 [12]: > 20 µM

Compound: CC(C)(C)C1=NN(c2ccccc2Cl)[C@]2(C(=O)Nc3ccc(Cl)cc32)[C@H]1c1ccccc1
IC50 [12]: > 20 µM

Compound: CC(C)(C)C1=NN(c2ccccc2)[C@]2(C(=O)Nc3ccc(Br)cc32)[C@H]1c1ccccc1
IC50 [12]: > 20 µM

Compound: O=C1Nc2c(Cl)cccc2[C@]12[C@@H](c1ccccc1)C(c1ccccc1)=NN2c1ccccc1Cl
IC50 [12]: > 20 µM

Compound: CC(C)(C)C1=NN(c2ccccc2Cl)[C@]2(C(=O)Nc3ccccc32)[C@H]1c1ccccc1
IC50 [12]: > 20 µM

Compound: CC(C)(C)C1=NN(c2ccccc2Cl)[C@]2(C(=O)Nc3c(Cl)cccc32)[C@H]1c1ccccc1
IC50 [12]: 17.3 µM

Compound: O=C1Nc2cc(Br)ccc2[C@@]12ON=C(c1ccccc1)[C@@H]2c1ccccc1
IC50 [12]: 35 µM

Compound: CC(C)(C)C1=NN(c2ccccc2)[C@]2(C(=O)Nc3cc(Cl)ccc32)[C@H]1c1cccc(Cl)c1
IC50 [12]: 18.4 µM

Compound: CC(C)(C)C1=NN(c2ccccc2)[C@]2(C(=O)Nc3ccc(Cl)cc32)[C@H]1c1ccccc1
IC50 [12]: 17 µM

Compound: COc1ccc(C2=NO[C@]3(C(=O)Nc4cc(Br)ccc43)[C@H]2c2ccccc2)cc1
IC50 [12]: 33.4 µM

Compound: CC(C)(C)C1=NN(c2ccccc2)[C@]2(C(=O)Nc3cc(Cl)ccc32)[C@H]1c1ccccc1
IC50 [12]: > 20 µM

Compound: O=C1Nc2cc(Cl)ccc2[C@]12[C@@H](c1ccccc1)C(c1ccccc1)=NN2c1ccccc1
IC50 [12]: 16.7 µM

Compounds with a lower IC50 [12], results first:

inhibition [4]: Active | inhibition [6]: inactive | IC50 [8]: 14.2 µM | inhibition [9]: Active | inhibition [11]: Active | IC50 [12]: 13.1 µM
Compound: O=C1Nc2ccc(Br)cc2[C@]12[C@@H](c1ccccc1)C(c1ccccc1)=NN2c1ccccc1
Activity [1]: 15.17% | Activity [2]: 19.55% | Activity [3]: 10% | Activity [5]: 20% | Activity [7]: inactive | Activity [10]: 62% | Activity [13]: Non-Toxic | Activity [14]: 15.38% | Activity [15]: inactive | Activity [16]: 38.59% | Activity [17]: 41.85% | Activity [18]: Active | fold change (FC) [19]: 1.5

IC50 [12]: 15.9 µM
Compound: O=C1Nc2cc(Br)ccc2[C@]12[C@@H](c1ccccc1)C(c1ccccc1)=NN2c1ccccc1

IC50 [12]: 10.6 µM
Compound: COc1ccc(C2=NN(c3ccccc3)[C@]3(C(=O)Nc4ccc(Cl)cc43)[C@H]2c2ccccc2)cc1

IC50 [12]: 11.7 µM
Compound: COc1ccc(C2=NN(c3ccccc3)[C@]3(C(=O)Nc4ccccc43)[C@H]2c2ccccc2)cc1

IC50 [12]: 15.6 µM
Compound: COc1ccc(C2=NN(c3ccccc3)[C@]3(C(=O)Nc4c(Cl)cccc43)[C@H]2c2ccccc2)cc1

IC50 [12]: 11 µM
Compound: O=C1Nc2ccc(Cl)cc2[C@]12[C@@H](c1ccccc1)C(c1ccccc1)=NN2c1ccccc1

IC50 [12]: 12.4 µM
Compound: O=C1Nc2cc(Cl)c(F)cc2[C@]12[C@@H](c1ccccc1)C(c1ccccc1)=NN2c1ccccc1

IC50 [12]: 12.8 µM
Compound: COc1ccc(C2=NN(c3ccccc3)[C@]3(C(=O)Nc4cc(Br)ccc43)[C@H]2c2ccccc2)cc1

IC50 [12]: 13.3 µM
Compound: CC(C)(C)C1=NN(c2ccccc2)[C@]2(C(=O)Nc3c(Cl)cccc32)[C@H]1c1ccccc1

inhibition [4]: Active | IC50 [8]: 11.6 µM | inhibition [9]: Active | inhibition [11]: Active | IC50 [12]: 10.9 µM
Compound: COc1ccc(C2=NN(c3ccccc3)[C@]3(C(=O)Nc4cc(Cl)ccc43)[C@H]2c2cccc(Cl)c2)cc1
Activity [1]: 24.87% | Activity [2]: 11.33% | Activity [3]: 10% | Activity [5]: 20% | Activity [7]: inactive | Activity [10]: 54.78% | Activity [13]: Non-Toxic | Activity [20]: Active | Activity [14]: 20.35% | Activity [16]: 38.45% | Activity [17]: 50.22% | fold change (FC) [19]: 1.5
